# Data from PubChem BioAssay AID504531 (The Scripps Research Institute Molecular Screening Center, 2011).
# Key:
# [1] = biological target: Platelet-activating factor acetylhydrolase (Mus musculus) (UniProt Q60963); assay: in situ PAFAH2 versus pPAFAH selectivity – fluorescence, gel-based ABPP, murine mast cells, selectivity assay for PAFAH2 inhibitor project, late-stage follow-up (AID 504531); conditions: gel-based ABPP FP-Rh, pPAFAH, at 0.01 µM, stronger effect = higher value
# In short: (§1)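 Test system: murine mast cells treated in situ, then soluble lysate fraction; Benchmarks: high control DMSO-only treated cells, low control blank-gel background; Times: 4 h 37 °C compound exposure, 30 min 25 °C labelling; Detection: in-gel fluorescence band IOD after SDS-PAGE; Read-out basis: percent inhibition of PAFAH2 and pPAFAH bands, background-subtracted, versus DMSO-treated cells.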
# [2] = biological target: Platelet-activating factor acetylhydrolase 2, cytoplasmic (Mus musculus) (UniProt Q8VDG7); assay: as above; conditions: gel-based ABPP FP-Rh, PAFAH2, at 0.01 µM, stronger effect = higher value
# Platelet-activating factor acetylhydrolase 2, cytoplasmic (Mus musculus), sequence (Q8VDG7 whole entry, looked up): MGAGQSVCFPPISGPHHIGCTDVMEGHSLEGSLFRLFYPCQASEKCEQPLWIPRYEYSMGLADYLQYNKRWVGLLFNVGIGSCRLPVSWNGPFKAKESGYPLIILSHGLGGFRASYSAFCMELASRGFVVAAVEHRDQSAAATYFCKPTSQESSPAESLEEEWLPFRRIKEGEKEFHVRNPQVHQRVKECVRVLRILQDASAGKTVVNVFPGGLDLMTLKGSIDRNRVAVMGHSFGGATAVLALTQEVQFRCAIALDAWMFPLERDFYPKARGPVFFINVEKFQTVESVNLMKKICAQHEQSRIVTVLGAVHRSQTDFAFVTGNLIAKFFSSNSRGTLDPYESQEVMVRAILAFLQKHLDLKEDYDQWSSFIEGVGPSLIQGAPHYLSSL
# In short: as §1
# Platelet-activating factor acetylhydrolase (Mus musculus), sequence (Q60963 whole entry, looked up): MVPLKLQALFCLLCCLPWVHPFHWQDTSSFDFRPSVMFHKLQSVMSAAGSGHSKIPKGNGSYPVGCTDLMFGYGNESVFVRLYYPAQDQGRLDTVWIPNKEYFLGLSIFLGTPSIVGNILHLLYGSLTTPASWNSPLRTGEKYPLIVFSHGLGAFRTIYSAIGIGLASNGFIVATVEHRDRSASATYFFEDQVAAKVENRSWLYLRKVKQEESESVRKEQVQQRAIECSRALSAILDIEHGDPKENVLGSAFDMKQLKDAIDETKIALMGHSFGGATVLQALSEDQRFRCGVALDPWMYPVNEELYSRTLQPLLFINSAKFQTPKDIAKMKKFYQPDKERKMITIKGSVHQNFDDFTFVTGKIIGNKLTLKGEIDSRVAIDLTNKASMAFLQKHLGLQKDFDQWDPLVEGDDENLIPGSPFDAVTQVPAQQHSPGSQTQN
compound,measurement,setting,value
O=C(N1CCCC1)n1ncc(-c2ccc(-c3ccccc3)cc2)n1,inhibition,[1],0%
same,inhibition,[2],100%
